Reference: ChEMBL document CHEMBL4138159, “Design, synthesis and evaluation of amino-substituted 1H-phenalen-1-ones as anti-leishmanial agents” (Eur J Med Chem, 2018)
Active and inactive are the calls of the source. The calls are words filed in the database; no cut-off is given here.

What was measured:
[1] = test system: Leishmania amazonensis; assay: Antileishmanial activity against Leishmania amazonensis MHOM/BR/77/LTB0016 promastigotes after 72 hrs by Alamarblue assay; type: functional, organism-based; conditions: MHOM/BR/77/LTB0016, 72 h
In short: (§1)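 Log-phase promastigotes (10⁵/well, grown in Schneider's medium with 10% FBS at 26 °C) added to serial compound dilutions in phenol red-free RPMI 1640 with 10% heat-inactivated FBS, plus 10% alamarBlue. Incubated 72 h at 27 °C in the dark. Read at 560 nm against 590 nm reference. Single-concentration screen at 25 µM. IC50 by non-linear regression. Three experiments, each in duplicate.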

[2] = test system: Leishmania amazonensis; assay: Antileishmanial activity against Leishmania amazonensis MHOM/BR/77/LTB0016 promastigotes at 25 uM after 72 hrs by Alamarblue assay relative to control; type: functional; in short: as §1
[3] = test system: Leishmania donovani; assay: Antileishmanial activity against Leishmania donovani MHOM/IN/90/GE1F8R promastigotes after 72 hrs by Alamarblue assay; type: functional, organism-based; in short: as §1
[4] = test system: Leishmania donovani; assay: Antileishmanial activity against Leishmania donovani MHOM/IN/90/GE1F8R promastigotes at 25 uM after 72 hrs by Alamarblue assay relative to control; type: functional; in short: as §1
[5] = test system: Leishmania amazonensis; assay: Antileishmanial activity against Leishmania amazonensis MHOM/BR/77/LTB0016 amastigotes infected in mouse J774A.1 cells assessed as reduction in transformation of rescued amastigotes to promastiogtes after 24 hrs by Alamarblue assay; type: functional, organism-based; conditions: MHOM/BR/77/LTB0016, J774.A1, 24 h
[6] = Selectivity index, ratio of CC50 for mouse J774A.1 cells to IC50 for Leishmania amazonensis MHOM/BR/77/LTB0016 amastigotes infected in mouse J774A.1 cells; type: toxicity, cell-based; conditions: read-out: Ratio CC50/IC50
In short: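 SI = CC50 in J774A.1 macrophages divided by IC50 against intracellular L. amazonensis amastigotes.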

[7] = test system: Leishmania amazonensis; assay: Induction of mitochondrial membrane potential loss in Leishmania amazonensis MHOM/BR/77/LTB0016 promastigotes at antileishmanial IC90 after 24 hrs by JC-1 staining-based spectrofluorometric analysis; type: functional, organism-based
[8] = Cytotoxicity against mouse J774A.1 cells; type: cell-based, J774.A1
[9] = test system: Leishmania donovani; assay: Antileishmanial activity against Leishmania donovani MHOM/SD/00/1S-2D promastigotes preincubated for 2 hrs followed by compound wash measured after 48 hrs by MTT assay; type: functional, organism-based
[10] = test system: Leishmania amazonensis; assay: Potency index, ratio of miltefosine IC50 to compound IC50 for Leishmania amazonensis MHOM/BR/77/LTB0016 amastigotes infected in mouse J774A.1 cells; type: functional

Structure (SMILES) | IC50 [1] [µM] | IC50 [3] [µM] | other results
CN(CCO)C1=Cc2cccc3cccc(c23)C1=O | > 25 | > 25 | Activity [2]: <25%; Activity [4]: <25%
O=C1C=Cc2c(N3CCN(Cc4ccccc4)CC3)ccc3cccc1c23 | 17.5 | 26.3 | 
O=C1C=C(N2CCN(c3ncccn3)CC2)c2cccc3cccc1c23 | > 25 | > 25 | 
O=C1C(N2CCOCC2)=Cc2cccc3cccc1c23 | > 25 | > 25 | 
CCCCCCCCCCCCCCCCOP(=O)([O-])OCC[N+](C)(C)C [MILTEFOSINE] | 6.5 | 3.3 | IC50 [5]: 3.1 µM; selectivity ratio [6]: 23.8; Activity [7]: Active; CC50 [8]: 73.7 µM
O=C1C=C(NCc2ccccc2)c2cccc3cccc1c23 | > 25 | > 25 | 
O=C1C=C(N2CCN(Cc3ccccc3)CC2)c2cccc3cccc1c23 | 9.7 | 24 | IC50 [5]: 1.1 µM; selectivity ratio [6]: 26; Activity [7]: Active; CC50 [8]: 28.5 µM
CCCNc1ccc2cccc3c2c1C(=O)C=C3 | > 25 | > 25 | 
O=C1C=Cc2cccc3ccc(Nc4cccnc4)c1c23 | > 25 | > 25 | 
Nc1ccc2cccc3c2c1C(=O)C=C3 | 26.2 | > 25 | 
COC1=Cc2cccc3ccc(-c4ccccc4)c(c23)C1=O |  |  | IC50 [9]: 35 to 40 µM
CN(C)CCNC1=Cc2cccc3cccc(c23)C1=O | 6 | 9.6 | Ratio IC50 [10]: 3 - 5; IC50 [5]: 0.9 µM; selectivity ratio [6]: 136; Activity [7]: Active; CC50 [8]: 122 µM
O=C1C=Cc2cccc3ccc(N4CCCCC4)c1c23 | > 25 | > 25 | 
CN(CCO)c1ccc2cccc3c2c1C(=O)C=C3 | > 25 | > 25 | 
O=C1C=Cc2cccc3ccc(NCc4ccccc4)c1c23 | 3.5 | 8.3 | IC50 [5]: 2.3 µM; selectivity ratio [6]: 4.1; Activity [7]: Active; CC50 [8]: 9.4 µM
O=C1C=Cc2cccc3ccc(Nc4ccccn4)c1c23 | > 25 | > 25 | 
CN(C)CCNc1ccc2cccc3c2c1C(=O)C=C3 | 1.4 | 2.8 | IC50 [5]: 0.7 µM; selectivity ratio [6]: 55.6; Activity [7]: Active; CC50 [8]: 38.9 µM
CN(C)CCNC1=CC(=O)c2cccc3cccc1c23 | 2.1 | 4.3 | Ratio IC50 [10]: 3 - 5; IC50 [5]: 0.6 µM; selectivity ratio [6]: 159; Activity [7]: Active; CC50 [8]: 95.6 µM
N#Cc1ccc(NC2=Cc3cccc4cccc(c34)C2=O)cc1 | > 25 | > 25 | 
CCCNC1=CC(=O)c2cccc3cccc1c23 | > 25 | > 25 | 
CN(C)CCNc1ccc2cccc3c2c1C=CC3=O | 7.2 | 32.7 | 

Structure (SMILES) | IC50 [1] [µM] | IC50 [3] [µM] | other results
O=C1C=Cc2cccc3ccc(N4CCN(c5ncccn5)CC4)c1c23 | > 25 | > 25 | 
O=C1C=C(N2CCCCC2)c2cccc3cccc1c23 | > 25 | > 25 | 
O=C1C(O)=Cc2cccc3ccc(-c4ccccc4)c1c23 |  |  | IC50 [9]: 35 to 40 µM
O=C1C(N2CCN(Cc3ccccc3)CC2)=Cc2cccc3cccc1c23 | 24 | 26.4 | IC50 [5]: 2.4 µM; selectivity ratio [6]: 51; Activity [7]: inactive; CC50 [8]: 122 µM
O=C1C=Cc2cccc3ccc(N4CCN(Cc5ccccc5)CC4)c1c23 | 11.6 | 14 | Ratio IC50 [10]: 3 - 5; IC50 [5]: 0.6 µM; selectivity ratio [6]: 153; Activity [7]: inactive; CC50 [8]: 91.7 µM
O=C1C(Nc2ccccc2)=Cc2cccc3cccc1c23 | > 25 | > 25 | 
O=C1C(Nc2ccccn2)=Cc2cccc3cccc1c23 | > 25 | > 25 | 
O=C1C=C(N2CCOCC2)c2cccc3cccc1c23 | > 25 | > 25 | 
O=C1C(NCc2ccccc2)=Cc2cccc3cccc1c23 | > 25 | > 25 | 
CCCNC1=Cc2cccc3cccc(c23)C1=O | > 25 | > 25 | Activity [2]: <25%; Activity [4]: <25%
O=C1C=Cc2cccc3cccc1c23 [PERINAPHTHENONE] | > 25 | > 25 | 
O=C1C(Nc2cccnc2)=Cc2cccc3cccc1c23 | > 25 | > 25 | Activity [2]: <25%; Activity [4]: <25%
CN(CCO)C1=CC(=O)c2cccc3cccc1c23 | > 25 | > 25 | 
O=C1C=Cc2cccc3ccc(Nc4ccccc4)c1c23 | > 25 | > 25 | 
O=C1C=Cc2cccc3ccc(N4CCOCC4)c1c23 | > 25 | > 25 | 
O=C1C=Cc2c(NCc3ccccc3)ccc3cccc1c23 | > 25 | > 25 | 
O=C1C(N2CCN(c3ncccn3)CC2)=Cc2cccc3cccc1c23 | > 25 | > 25 | 
O=C1C=Cc2cccc3ccc(O)c1c23 | > 25 | > 25 | 
N#Cc1ccc(Nc2ccc3cccc4c3c2C(=O)C=C4)cc1 | > 25 | > 25 | 
NC1=Cc2cccc3cccc(c23)C1=O | > 25 | > 25 | Activity [2]: <25%; Activity [4]: <25%
O=C1C=Cc2cccc3ccc(NCCO)c1c23 | 27.4 | > 25 | 
